Sampled rows, rich in hits. Any-hit rate of the full collection: about 1.2%.
GalR3 antag – blocks the human galanin receptor 3 | O60755 | HEK293 GalR3-CNG cAMP membrane potential fluorescence; galR3 body fused to GalR1 C-terminus | inhibition, % at 3 µM | actives 0.44% (n = 360,000);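 active means inhibition above the screen-wide average plus 3 SD, cut at about 13% in these data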;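 further: forskolin and galanin both at EC90 stimulate the cells; cAMP rise reported by CNG channel membrane potential dye signal; 0% = forskolin plus galanin with DMSO and 100% = forskolin alone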
Rin1 Abl inh – inhibitors of human Rin1-Abl protein interaction | P00519+Q13671 | TR-FRET Rin1/Abl binding, biochemical | inhibition, % at 7.35 µM | actives 0.4% (n = 360,000) | AID 588664; in the data active means inhibition above about 5%, passing the limit was not always enough
ARFGAP1 inh – inhibits rat ARF GTPase activating protein 1 | Q62848 | Arfgap1-stimulated ARF1 GTP hydrolysis, GDP FP detection | inhibition, % at 16.5 µM | actives 0.26% (n = 360,000) | AID 651572;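 active means inhibition above a per-plate limit, mean inhibition of low control wells plus 3 SD, cut at about 25% in these data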;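 further: 0% = DMSO wells with enzyme and 100% = wells lacking Arfgap1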
Target sequence (Q62848 1-136 limits assumed): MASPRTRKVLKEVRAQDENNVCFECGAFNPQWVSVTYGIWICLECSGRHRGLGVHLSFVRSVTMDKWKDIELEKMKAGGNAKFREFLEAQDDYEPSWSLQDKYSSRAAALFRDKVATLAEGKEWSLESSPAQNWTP
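Assay system: Rat Arfgap1 GAP domain (His6, aa 1-136), purified enzyme | Buffer or medium: HEPES 25 mM pH 7.5, NaCl 150 mM, MgCl2, DTT | Schedule: GTP hydrolysis reaction 2 h at 25 °C | Signal: FP of antibody-bound GDP Alexa 633 tracer, ex 620/em 688 nm | Measure: Percent inhibition of Arfgap1-stimulated GTP hydrolysis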
ASAP1 GAP inh – inhibitors of human ASAP1 ArfGAP activity; ASAP1-stimulated ARF1 GTP hydrolysis, GDP FP detection; inhibition, % at 16.5 µM; actives 0.19% (n = 360,000); AID 624377; in the data active means inhibition above about 25%;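 further: 0% = vehicle with enzyme and substrate and 100% = no enzyme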
Target sequence (Q9ULH1 325-724 limits assumed): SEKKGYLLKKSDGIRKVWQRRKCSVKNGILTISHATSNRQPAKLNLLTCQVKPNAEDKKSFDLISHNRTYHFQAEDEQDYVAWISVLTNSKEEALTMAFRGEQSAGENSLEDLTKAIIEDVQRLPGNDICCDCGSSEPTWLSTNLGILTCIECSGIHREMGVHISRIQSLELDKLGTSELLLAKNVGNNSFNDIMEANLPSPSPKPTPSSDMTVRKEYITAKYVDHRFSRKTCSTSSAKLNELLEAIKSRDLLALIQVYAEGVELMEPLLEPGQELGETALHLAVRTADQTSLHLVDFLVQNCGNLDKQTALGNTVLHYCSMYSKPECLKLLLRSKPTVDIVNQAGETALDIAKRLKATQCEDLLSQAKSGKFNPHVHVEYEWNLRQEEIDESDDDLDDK
Rin1-Abl confirm – confirmation of inhibitors of human Rin1-Abl interaction. shares compounds with Rin1 Abl inh. TR-FRET Rin1-Abl binding, purified proteins. inhibition, % at 7.35 µM. actives 49% (n = 1,300)
GFP quench-1 – GFP fluorescence interference artifact; inhibition, % at 6.75 µM; shares compounds with Rin1 Abl inh; actives 8.5% (n = 1,300); inhibitors/quenchers counterscreen;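 further: ABL1-eGFP fusion protein alone without its partner RIN1-SBP; 0% = protein with vehicle and 100% = wells lacking protein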
GFP quench DR – counter-screen for Rin1-Abl inhibitors: GFP quenchers, dose response. shares compounds with Rin1 Abl inh. AID 602182. 230 tested, under 10 active. GFP fluorescence interference/quenching counterscreen. IC50, µM; call rule not given here;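 further: ABL1-eGFP fusion protein alone without its RIN1 binding partner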
GFP quench-2 – quenches GFP fluorescence in Rin1-Abl counterscreen; GFP fluorescence quenching counterscreen, biochemical; 25 tested, under 10 active; AID 602397; IC50, µM; shares compounds with Rin1 Abl inh; call rule not given here
* = called active by the depositor; / = no result shown. Unless noted, no stated cut-off is given here; in the data, active means inhibition above about 6.5%; inactive means the rest.

SMILES | GalR3 antag | Rin1 Abl inh | ARFGAP1 inh | ASAP1 GAP inh | Rin1-Abl confirm | GFP quench-1 | others
NC(=O)c1cn(C2CCCCC2)c2ccccc2c1=O | -8 | 10* | -5 | -4 | 11* | 0
CN1C[C@H](O)[C@H]2C[C@@H]1c1ccccc1O2 | -7 | / | 4 | 8 | / | /
O=C(NC1CCCCC1)N1Cc2cc(Br)ccc2-n2nncc2C1 | -3 | / | -2 | 3 | / | /
Brc1ccc(Oc2cc(Br)c(Br)cc2Br)c(Br)c1 | 0 | 8.2* | 3 | -7 | 13* | -2
Cc1cc(N2CCNC[C@H]2C)ccc1N1CC[C@H](O)C1 | -7 | / | 0 | -2 | / | /
N#CCCC#N | 0 | / | 4 | -1 | / | /
O=[N+]([O-])c1ccccc1Cl | -1 | 4 | 1 | 0 | / | /
O=c1[nH]c2ccccc2n1C1CCN(C(c2nnnn2C2CCCCC2)C2CC2)CC1 (centres undefined) | -4 | 74* | -4 | 3 | 74* | -1 | GFP quench DR=>68
CC12CCC(O)CC1CCC1C2CCC2(C)C(C3=CC(=O)OC3)CCC12O (centres undefined) | 30* | 1 | 4 | -16 | / | /
CCn1nc(-c2ccccc2)nc2c(=O)n(C)c(=O)nc1-2 | / | 27* | / | / | / | /
O=C(NCCN1CCC2(CC1)C(=O)NCN2c1ccccc1)c1ccc(F)cc1 | -9 | / | -16 | -12 | / | /
C[C@]12CC[C@H](O)CC1=CC(=O)C1C2CC[C@]2(C)C(=O)CCC12 (some centres undefined) | -4 | 13* | -8 | 7 | 6 | -1
C[C@@H]1O[C@@H](O[C@H]2C[C@@H](O)[C@]3(CO)[C@@H]4C(CC[C@]3(O)C2)[C@@]2(O)CC[C@H](C3COC(=O)C3)[C@@]2(C)C[C@H]4O)[C@H](O)[C@H](O)[C@H]1O (some centres undefined) | 16* | -2 | 1 | 0 | / | /
CC12CCC(O)CC1CCC1C2CCC2(C)C(C3=CC(=O)OC3)C(O)CC12O (centres undefined) | 12 | 2 | 0 | 0 | / | /
CCOC(=O)N1CCC(NC(=O)CCc2nc(C3=CCN(C)CC3)no2)CC1 | -2 | 70* | -3 | -21 | 50* | 0 | GFP quench DR=>68;GFP quench-2=>68
O=C1NC(=O)C(Nc2ccc(Cl)c(Cl)c2)C(=O)N1 | -6 | 5 | 14 | 47* | / | /
O=C(O)CCl | 4 | / | -3 | -1 | / | /
Cn1cc(C(=O)OCC(=O)N2CCCCC2)c2ccccc21 | -5 | 0 | 23 | 11 | / | /
CN(C)C1C(=O)C(C(N)=O)=C(O)C2(O)C(=O)C3=C(O)c4c(O)cccc4C(C)(O)C3C(O)C12 (centres undefined) | / | 25* | -12 | -4 | 3 | 2
CCCC(C)C(=O)NC1CCSC1=O (centres undefined) | -2 | 4.9* | -4 | -5 | 0 | -1
CC(C)(C)n1nnnc1C(C1CC1)N1CCC(n2c(=O)[nH]c3ccccc32)CC1 (centres undefined) | -5 | 16 | -7 | -1 | / | /
CCC(C)(O)C(=O)OC1C(=O)OC2CC3C(C)=CC(O)C(O)C3(C)C3C4(O)OCC23C1C(C)C4O (centres undefined) | -7 | -1 | 9 | 5 | / | /
Cc1nc2c(=O)n(C)c(=O)nc-2n(C)n1 | -5 | 37* | -7 | -3 | 45* | 0 | GFP quench DR=>68
O=C(NCCN1CCC2(CC1)C(=O)NCN2c1ccccc1)c1ccc2ccccc2c1 | -5 | / | 10 | -3 | / | /
O=c1[nH]c2ccccc2n1C1CCN(C(c2nnnn2C2CCCC2)C2CC2)CC1 (centres undefined) | -5 | 31* | -1 | 3 | 23* | 0 | GFP quench DR=>68
SMILES | GalR3 antag | Rin1 Abl inh | ARFGAP1 inh | ASAP1 GAP inh | Rin1-Abl confirm | GFP quench-1 | others
COC1C(O)C(C)OC(OC2CCC3(C)C(CCC4C3C(O)CC3(C)C(C5=CC(=O)OC5)CCC43O)C2)C1O (centres undefined) | 28* | 0 | -2 | -16 | / | /
CC/C(CC(c1ccccc1)c1c(O)c2ccccc2oc1=O)=N\NC(N)=S (centres undefined) | -5 | 5.9* | -5 | 2 | 5 | 0
Cc1ccc(OC(=O)N(C)C[C@H]2OCc3cnnn3CCCC(=O)N([C@@H](C)CO)C[C@@H]2C)cc1 | -4 | / | 0 | -9 | / | /
O=C1NC(=O)C(Sc2ccccc2[N+](=O)[O-])C(=O)N1 | -6 | 4 | 22 | 42* | / | /
Clc1ccc2c(c1)C(OC1CN3CCC1CC3)c1ccccc1CS2 (centres undefined) | -9 | 9.7* | 13 | -5 | 3 | 0
NC(=O)C1(N2CCCCC2)CCN(Cc2ccccc2)CC1 | -2 | 7.9* | -9 | 4 | 0 | 0
Brc1ccc2c(c1)-n1nncc1CNC2 | -8 | / | 4 | 2 | / | /
O=C(Cc1ccccc1)OCCN1CCCCC1 | -4 | 2 | 2 | -3 | / | /
O=C1NC(=O)N(c2ccccc2)C(=O)/C1=C/C=C/c1ccco1 | -1 | 3 | 5 | 2 | / | /
CN1CC[C@@H]2CN[C@H](c3ccccc3)C[C@@H]21 | -7 | / | -9 | -4 | / | /
O=C1CC=C2C3CC4N(CCC45c4cc(O)c(O)cc4N1C25)CC3=CCBr (centres undefined) | -3 | 31* | -4 | 14 | / | /
CN(C)c1ccc(/C=C/C=C2/C(=O)NC(=O)N(c3ccccc3)C2=O)cc1 | 2 | -9 | 5 | 28* | / | /
O=C(Nc1ccc(Cl)c(Cl)c1)c1ccco1 | -8 | 1 | 17 | 16 | / | /
C[C@H]1CC[C@@H]2[C@@H](C)[C@H]3[C@H](C[C@H]4[C@@H]5CC=C6C[C@@H](O[C@@H]7O[C@H](CO)[C@H](O)[C@H](O[C@@H]8O[C@H](CO)[C@@H](O)[C@H](O)[C@H]8O)[C@H]7O[C@@H]7O[C@@H](C)[C@H](O)[C@@H](O)[C@H]7O)CC[C@]6(C)[C@H]5CC[C@]34C)N2C1 | -6 | 0 | -1 | -8 | / | /
C[C@]12CC[C@H](O)C[C@H]1CC[C@@H]1[C@@H]2CC[C@]2(C)[C@@H](C3=CC(=O)OC3)CC[C@]12O | 26* | 3 | 1 | -10 | / | /
CN1C2CCC1C(C(=O)Oc1ccccc1)C(c1ccc(Cl)cc1)C2 (centres undefined) | -7 | / | 3 | -6 | / | /
COC(=O)C1CC(OC(C)=O)C(=O)[C@H]2C1(C)CC[C@H]1C(=O)OC(c3ccoc3)CC12C (some centres undefined) | 1 | / | 8 | 1 | / | /
CN1C(=O)/C(=C/C=C/c2ccco2)C(=O)NC1=S | 0 | 5.4* | -2 | -7 | / | /
